The record followed here is ChEMBL document CHEMBL4043093, “2-Oxo-3, 4-dihydropyrimido[4, 5-d]pyrimidinyl derivatives as new irreversible pan fibroblast growth factor receptor (FGFR) inhibitors” (Eur J Med Chem, 2017).

Assay [1] deals with Ephrin type-A receptor 8 (Homo sapiens) (UniProt P29322). As to the kind of experiment: Inhibition of wild-type human partial length EPHA8 (Q608 to C920 residues) expressed in Escherichia coli BL21 assessed as residual activity at 1000 nM after 30 mins by Kinomescan method relative to control.
Assay [2] has as its target Tyrosine-protein kinase Mer (Homo sapiens) (UniProt Q12866). As to the kind of experiment: Inhibition of wild-type human partial length MERTK (R557 to L884 residues) expressed in Escherichia coli BL21 assessed as residual activity at 1000 nM after 30 mins by Kinomescan method relative to control.
The target of assay [3] is NUAK family SNF1-like kinase 1 (Homo sapiens) (UniProt O60285). As to the kind of experiment: Inhibition of wild-type human partial length ARK5 (E25 to I332 residues) expressed in Escherichia coli BL21 assessed as residual activity at 1000 nM after 30 mins by Kinomescan method relative to control.
In assay [4] the target is MAP/microtubule affinity-regulating kinase 4 (Homo sapiens) (UniProt Q96L34). As to the kind of experiment: Inhibition of wild-type human partial length MARK4 (K29 to G340 residues) expressed in Escherichia coli BL21 assessed as residual activity at 1000 nM after 30 mins by Kinomescan method relative to control.
In assay [5] the target is MAP/microtubule affinity-regulating kinase 3 (Homo sapiens) (UniProt P27448). As to the kind of experiment: Inhibition of wild-type human full length MARK3 (M1 to L729 residues) expressed in Escherichia coli BL21 assessed as residual activity at 1000 nM after 30 mins by Kinomescan method relative to control. An outline of the steps:
(§1)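 Single-concentration screen at 1 µM across a 456-kinase KINOMEscan panel. The read-out is Percent Control for each kinase.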

Assay [6] has as its target G protein-coupled receptor kinase 4 (Homo sapiens) (UniProt P32298). As to the kind of experiment: Inhibition of wild-type human full length GRK4 (M1 to C578 residues) expressed in Escherichia coli BL21 assessed as residual activity at 1000 nM after 30 mins by Kinomescan method relative to control. In a few lines: as §1
Assay [7] has as its target Tyrosine-protein kinase JAK3 (Homo sapiens) (UniProt P52333). As to the kind of experiment: Inhibition of wild-type human partial length JAK3 JH1 catalytic domain (I781 to S1124 residues) expressed in HEK293 cells assessed as residual activity at 1000 nM after 30 mins by Kinomescan method relative to control. The assay is classed as cell-based.
Assay [8] has as its target Serine/threonine-protein kinase BRSK2 (Homo sapiens) (UniProt Q8IWQ3). As to the kind of experiment: Inhibition of wild-type human full length BRSK2 (M1 to L674 residues) expressed in Escherichia coli BL21 assessed as residual activity at 1000 nM after 30 mins by Kinomescan method relative to control. In a few lines:
(§2)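 Single-point screen at a fixed 1 µM, run within a 456-kinase DiscoveRx KINOMEscan panel. Each kinase's read-out is Percent Control, i.e. signal relative to a control without compound. Hits were scored by a Percent Control < 35 cut-off, and an S(35) selectivity score was calculated across the non-mutant kinases.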

In assay [9] the target is Serine/threonine-protein kinase WNK3 (Homo sapiens) (UniProt Q9BYP7). As to the kind of experiment: Inhibition of wild-type human partial length WNK3 (M1 to D434 residues) expressed in HEK293 cells assessed as residual activity at 1000 nM after 30 mins by Kinomescan method relative to control. The assay is classed as cell-based.
Assay [10] deals with Phosphatidylinositol 4,5-bisphosphate 3-kinase catalytic subunit beta isoform (Homo sapiens) (UniProt P42338). As to the kind of experiment: Inhibition of wild-type human partial length PIK3CB (P118 to S1070 residues) expressed in HEK293 cells assessed as residual activity at 1000 nM after 30 mins by Kinomescan method relative to control. It is filed as cell-based.
For assay [11], the target named is Mitogen-activated protein kinase 11 (Homo sapiens) (UniProt Q15759). As to the kind of experiment: Inhibition of wild-type human full length p38-beta (M1 to Q364 residues) expressed in Escherichia coli BL21 assessed as residual activity at 1000 nM after 30 mins by Kinomescan method relative to control.
The target of assay [12] is BDNF/NT-3 growth factors receptor (Homo sapiens) (UniProt Q16620). As to the kind of experiment: Inhibition of wild-type human partial length TRKB (Q547 to G838 residues) expressed in HEK293 cells assessed as residual activity at 1000 nM after 30 mins by Kinomescan method relative to control. The assay is classed as cell-based.
For assay [13], the system named is Receptor-type tyrosine-protein kinase FLT3 (Homo sapiens), P36888 [K663Q]. As to the kind of experiment: Inhibition of human partial length FLT3 K663Q mutant (V592 to Y969 residues) expressed in Escherichia coli BL21 assessed as residual activity at 1000 nM after 30 mins by Kinomescan method relative to control. An outline of the steps:
(§3)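 KINOMEscan binding panel of 456 kinases, with the test compound at a single concentration of 1 µM. Read-out is Percent Control.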

Assay [14] deals with Dual specificity protein kinase CLK1 (Homo sapiens) (UniProt P49759). As to the kind of experiment: Inhibition of wild-type human full length CLK1 (M1 to I484 residues) expressed in Escherichia coli BL21 assessed as residual activity at 1000 nM after 30 mins by Kinomescan method relative to control. In a few lines:
as §2

In assay [15] the test system is Epidermal growth factor receptor (Homo sapiens), P00533 [L858R]. As to the kind of experiment: Inhibition of human partial length EGFR L858R mutant (R669 to V1011 residues) expressed in Escherichia coli BL21 assessed as residual activity at 1000 nM after 30 mins by Kinomescan method relative to control. In a few lines: as §3
Assay [16] concerns the target Phosphatidylinositol 4,5-bisphosphate 3-kinase catalytic subunit alpha isoform (Homo sapiens) (UniProt P42336). As to the kind of experiment: Inhibition of wild-type human partial length PIK3CA (R108 to N1068 residues) expressed in HEK293 cells assessed as residual activity at 1000 nM after 30 mins by Kinomescan method relative to control. The assay is classed as cell-based.

Assay [17] concerns Mast/stem cell growth factor receptor Kit (Homo sapiens), P10721 [A829P]. As to the kind of experiment: Inhibition of human partial length KIT A829P mutant (I571 to D952 residues) expressed in HEK293 cells assessed as residual activity at 1000 nM after 30 mins by Kinomescan method relative to control. The assay is classed as cell-based. An outline of the steps:
as §3

Assay [18] addresses Fibroblast growth factor receptor 2 (Homo sapiens, UniProt P21802). As to the kind of experiment: Inhibition of human recombinant cytoplasmic His-tagged FGFR2 (403 to 822 residues) expressed in baculovirus using Tyr-4 peptide after 1 hr by FRET-based Z'-Lyte assay.
Assay [19] concerns the target Phosphatidylinositol 3-kinase catalytic subunit type 3 (Homo sapiens) (UniProt Q8NEB9). As to the kind of experiment: Inhibition of wild-type human partial length VPS34 (S282 to H879 residues) expressed in HEK293 cells assessed as residual activity at 1000 nM after 30 mins by Kinomescan method relative to control. It is filed as cell-based.
For assay [20], the target named is Tyrosine-protein kinase Tec (Homo sapiens) (UniProt P42680). As to the kind of experiment: Inhibition of wild-type human partial length TEC (L341 to D620 residues) expressed in Escherichia coli BL21 assessed as residual activity at 1000 nM after 30 mins by Kinomescan method relative to control.
Assay [21] concerns the target Serine/threonine-protein kinase 25 (Homo sapiens) (UniProt O00506). As to the kind of experiment: Inhibition of wild-type human partial length YSK1 (V14 to H295 residues) expressed in Escherichia coli BL21 assessed as residual activity at 1000 nM after 30 mins by Kinomescan method relative to control.

SMILES strings stand for the structures.

Chain of Tyrosine-protein kinase JAK3 (Homo sapiens) (P52333 whole entry, the tested form may be a part): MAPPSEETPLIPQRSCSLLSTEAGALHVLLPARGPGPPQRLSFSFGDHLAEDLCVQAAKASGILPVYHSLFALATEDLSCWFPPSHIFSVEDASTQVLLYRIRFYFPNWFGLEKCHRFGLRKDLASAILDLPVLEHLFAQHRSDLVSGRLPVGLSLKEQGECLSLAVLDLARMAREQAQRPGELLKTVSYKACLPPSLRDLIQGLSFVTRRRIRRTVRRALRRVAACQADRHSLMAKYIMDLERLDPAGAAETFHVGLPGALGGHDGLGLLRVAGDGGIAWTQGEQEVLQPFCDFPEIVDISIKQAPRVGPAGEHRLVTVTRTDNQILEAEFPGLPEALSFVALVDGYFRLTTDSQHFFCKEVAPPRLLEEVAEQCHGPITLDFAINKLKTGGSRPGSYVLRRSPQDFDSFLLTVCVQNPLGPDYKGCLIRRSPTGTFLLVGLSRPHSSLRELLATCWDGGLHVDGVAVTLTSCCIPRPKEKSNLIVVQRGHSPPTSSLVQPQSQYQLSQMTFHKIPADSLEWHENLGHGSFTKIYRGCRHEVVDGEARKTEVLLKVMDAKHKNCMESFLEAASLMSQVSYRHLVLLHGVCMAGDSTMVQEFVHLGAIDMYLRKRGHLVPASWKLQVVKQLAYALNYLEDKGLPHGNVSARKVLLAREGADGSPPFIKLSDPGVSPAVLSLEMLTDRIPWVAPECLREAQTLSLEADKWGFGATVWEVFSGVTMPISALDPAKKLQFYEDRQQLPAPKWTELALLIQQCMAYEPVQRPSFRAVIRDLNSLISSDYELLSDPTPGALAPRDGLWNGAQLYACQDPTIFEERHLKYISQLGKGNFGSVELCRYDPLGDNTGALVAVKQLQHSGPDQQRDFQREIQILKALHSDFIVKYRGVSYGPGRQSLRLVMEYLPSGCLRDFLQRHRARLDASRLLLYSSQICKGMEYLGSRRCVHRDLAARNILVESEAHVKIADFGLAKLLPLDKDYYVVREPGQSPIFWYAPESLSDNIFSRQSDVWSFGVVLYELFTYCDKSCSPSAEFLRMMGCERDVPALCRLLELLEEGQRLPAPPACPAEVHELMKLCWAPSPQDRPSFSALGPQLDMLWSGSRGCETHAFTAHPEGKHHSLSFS
Chain of BDNF/NT-3 growth factors receptor (Homo sapiens) (Q16620 32-822 limits assumed): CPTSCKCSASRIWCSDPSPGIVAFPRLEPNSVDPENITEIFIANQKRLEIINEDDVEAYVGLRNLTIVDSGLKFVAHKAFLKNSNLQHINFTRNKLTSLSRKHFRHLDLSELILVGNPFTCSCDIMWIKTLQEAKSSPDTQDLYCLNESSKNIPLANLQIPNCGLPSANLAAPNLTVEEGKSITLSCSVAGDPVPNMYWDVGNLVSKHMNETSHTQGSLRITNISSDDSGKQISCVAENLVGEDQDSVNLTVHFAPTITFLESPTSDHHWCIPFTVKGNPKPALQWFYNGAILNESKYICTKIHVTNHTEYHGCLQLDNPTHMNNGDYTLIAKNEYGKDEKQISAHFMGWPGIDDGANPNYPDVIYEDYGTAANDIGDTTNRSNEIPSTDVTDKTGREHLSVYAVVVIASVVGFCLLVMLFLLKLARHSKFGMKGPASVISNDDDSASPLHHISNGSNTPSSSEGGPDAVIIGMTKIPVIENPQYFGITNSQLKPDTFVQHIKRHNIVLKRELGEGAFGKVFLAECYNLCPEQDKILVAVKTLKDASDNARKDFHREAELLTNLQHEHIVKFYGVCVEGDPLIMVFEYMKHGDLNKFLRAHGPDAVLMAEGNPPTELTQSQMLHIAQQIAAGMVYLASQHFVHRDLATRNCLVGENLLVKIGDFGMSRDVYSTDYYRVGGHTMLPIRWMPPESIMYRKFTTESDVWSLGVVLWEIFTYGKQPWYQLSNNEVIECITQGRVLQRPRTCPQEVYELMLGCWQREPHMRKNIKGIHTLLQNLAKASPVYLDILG
Chain of Mitogen-activated protein kinase 11 (Homo sapiens) (Q15759 whole entry, the tested form may be a part): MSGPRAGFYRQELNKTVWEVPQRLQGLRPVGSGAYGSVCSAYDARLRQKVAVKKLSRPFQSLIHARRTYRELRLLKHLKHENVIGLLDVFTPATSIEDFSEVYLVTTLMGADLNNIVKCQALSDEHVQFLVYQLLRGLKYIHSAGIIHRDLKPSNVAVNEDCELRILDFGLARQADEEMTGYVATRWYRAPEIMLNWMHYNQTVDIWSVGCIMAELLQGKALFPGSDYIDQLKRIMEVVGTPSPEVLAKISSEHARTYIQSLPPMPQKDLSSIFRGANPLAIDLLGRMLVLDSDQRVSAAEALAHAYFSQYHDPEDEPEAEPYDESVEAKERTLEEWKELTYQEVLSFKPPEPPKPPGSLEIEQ
Chain of MAP/microtubule affinity-regulating kinase 3 (Homo sapiens) (P27448 whole entry, looked up, the tested form may be a part): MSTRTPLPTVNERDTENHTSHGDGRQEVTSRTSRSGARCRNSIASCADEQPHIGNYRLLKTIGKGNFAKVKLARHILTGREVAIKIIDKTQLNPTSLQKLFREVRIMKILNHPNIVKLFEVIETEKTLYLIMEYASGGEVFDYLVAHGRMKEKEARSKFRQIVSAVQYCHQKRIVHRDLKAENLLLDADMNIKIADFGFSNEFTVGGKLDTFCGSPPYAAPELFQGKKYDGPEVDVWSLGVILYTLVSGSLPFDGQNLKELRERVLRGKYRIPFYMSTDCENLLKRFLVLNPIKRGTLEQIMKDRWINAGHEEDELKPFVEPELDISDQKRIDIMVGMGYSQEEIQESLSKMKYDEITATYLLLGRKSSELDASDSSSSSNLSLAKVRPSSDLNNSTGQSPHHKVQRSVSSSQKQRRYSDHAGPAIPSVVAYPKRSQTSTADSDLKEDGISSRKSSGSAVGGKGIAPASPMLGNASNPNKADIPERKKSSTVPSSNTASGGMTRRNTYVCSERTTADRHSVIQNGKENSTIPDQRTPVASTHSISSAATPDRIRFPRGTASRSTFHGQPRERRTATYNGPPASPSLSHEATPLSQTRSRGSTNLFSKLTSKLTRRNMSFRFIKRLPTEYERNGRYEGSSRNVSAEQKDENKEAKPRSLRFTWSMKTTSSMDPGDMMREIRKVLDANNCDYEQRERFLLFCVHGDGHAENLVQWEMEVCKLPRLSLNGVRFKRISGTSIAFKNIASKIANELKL
Chain of Ephrin type-A receptor 8 (Homo sapiens) (P29322 whole entry, the tested form may be a part): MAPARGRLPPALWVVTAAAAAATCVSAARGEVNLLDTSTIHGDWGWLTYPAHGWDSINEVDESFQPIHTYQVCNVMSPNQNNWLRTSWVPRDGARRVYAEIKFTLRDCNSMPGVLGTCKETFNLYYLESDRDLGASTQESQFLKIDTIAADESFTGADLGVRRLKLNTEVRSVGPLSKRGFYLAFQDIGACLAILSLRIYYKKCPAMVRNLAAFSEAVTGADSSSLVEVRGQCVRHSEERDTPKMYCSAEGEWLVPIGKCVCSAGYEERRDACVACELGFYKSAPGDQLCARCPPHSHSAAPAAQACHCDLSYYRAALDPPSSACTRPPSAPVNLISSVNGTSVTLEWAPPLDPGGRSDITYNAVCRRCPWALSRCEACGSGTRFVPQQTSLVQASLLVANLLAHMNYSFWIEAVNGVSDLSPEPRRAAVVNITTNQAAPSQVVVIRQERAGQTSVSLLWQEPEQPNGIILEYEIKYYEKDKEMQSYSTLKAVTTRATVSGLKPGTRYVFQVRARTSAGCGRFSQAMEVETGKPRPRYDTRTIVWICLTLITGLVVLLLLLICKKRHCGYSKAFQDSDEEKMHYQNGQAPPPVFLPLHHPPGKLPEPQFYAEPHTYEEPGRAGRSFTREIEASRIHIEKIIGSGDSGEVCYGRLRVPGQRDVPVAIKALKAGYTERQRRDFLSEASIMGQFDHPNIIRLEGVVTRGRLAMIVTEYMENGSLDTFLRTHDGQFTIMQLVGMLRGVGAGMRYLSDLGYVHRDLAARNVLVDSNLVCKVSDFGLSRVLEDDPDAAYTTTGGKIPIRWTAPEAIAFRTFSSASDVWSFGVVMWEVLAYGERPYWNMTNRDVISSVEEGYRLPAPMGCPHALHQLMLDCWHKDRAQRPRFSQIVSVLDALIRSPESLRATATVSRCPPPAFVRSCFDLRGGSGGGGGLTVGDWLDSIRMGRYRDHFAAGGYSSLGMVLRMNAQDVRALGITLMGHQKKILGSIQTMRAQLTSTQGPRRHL
Chain of Fibroblast growth factor receptor 2 (P21802 whole entry, the tested form may be a part): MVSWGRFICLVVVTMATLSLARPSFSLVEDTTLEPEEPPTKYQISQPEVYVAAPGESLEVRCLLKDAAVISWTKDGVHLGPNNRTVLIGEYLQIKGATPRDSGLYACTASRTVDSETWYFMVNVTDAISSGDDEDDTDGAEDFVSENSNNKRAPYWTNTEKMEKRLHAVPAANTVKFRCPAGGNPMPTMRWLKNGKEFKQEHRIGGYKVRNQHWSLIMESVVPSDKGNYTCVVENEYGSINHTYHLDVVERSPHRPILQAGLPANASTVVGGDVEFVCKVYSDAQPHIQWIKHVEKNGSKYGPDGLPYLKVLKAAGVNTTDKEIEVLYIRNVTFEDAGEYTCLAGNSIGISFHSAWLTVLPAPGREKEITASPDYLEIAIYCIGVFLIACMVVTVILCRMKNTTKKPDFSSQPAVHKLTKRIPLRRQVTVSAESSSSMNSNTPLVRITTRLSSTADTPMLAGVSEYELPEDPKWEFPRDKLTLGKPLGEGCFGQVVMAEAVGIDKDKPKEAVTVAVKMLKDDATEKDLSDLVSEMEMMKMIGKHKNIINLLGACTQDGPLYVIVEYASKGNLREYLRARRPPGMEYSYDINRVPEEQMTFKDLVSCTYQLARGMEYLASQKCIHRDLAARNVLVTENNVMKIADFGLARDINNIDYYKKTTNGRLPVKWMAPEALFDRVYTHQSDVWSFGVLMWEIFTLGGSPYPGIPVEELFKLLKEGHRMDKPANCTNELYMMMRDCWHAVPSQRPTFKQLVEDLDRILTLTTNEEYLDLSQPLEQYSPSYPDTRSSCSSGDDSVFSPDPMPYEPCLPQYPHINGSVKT

As a reminder, the IC50 is the concentration that gives 50% inhibition. For `COc1cc(OC)c(Cl)c(N2Cc3cnc(Nc4ccc(F)cc4)nc3N(C3CCN(C(=O)/C=C/CN(C)C)CC3)C2=O)c1Cl`, the Activity is 100% in assay [1]; 85% in [2]; 100% in [3]; 87% in assay [4]; 99% in assay [5]; 78% in assay [6]. In addition, the Activity stood at 98% in assay [7]; 99% in assay [8]; 86% in assay [9]; 100% in assay [10]; 87% in assay [11]; 54% in [12]. For the same molecule, the Activity in [13] turned out to be 100%; in assay [14], 100%; in assay [15], 90%; in assay [16] it was 100%; in assay [17], 30%; in assay [19], 100%. Also, the Activity came to 100% in assay [20] and 97% in assay [21]. Also, in assay [18], the IC50 was determined as 1.45 nM.
